Reference: ChEMBL document CHEMBL1132344, “Novel calcium antagonists with both calcium overload inhibition and antioxidant activity. 2. Structure-activity relationships of thiazolidinone derivatives” (J Med Chem, 1999)

Assays:
Oryctolagus cuniculus [1] = species on record: Oryctolagus cuniculus; experiment: in vitro inhibitory activity on soybean lipoxygenase-induced lipid peroxidations of rabbit low-density lipoprotein (LDL) at 0.5 uM dosage; format: functional
Outline: (§1)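 Rabbit LDL (Havel method) with compound, oxidised by soybean lipoxygenase type-1S (40 μg/mL final) for 24 h at 37 °C in CO2 incubator. LDL fraction separated by gel-permeation chromatography; fluorescence read at ex 360/em 430 nm. Expressed as percent of control.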

Oryctolagus cuniculus [2] = species on record: Oryctolagus cuniculus; experiment: in vitro inhibitory activity on soybean lipoxygenase-induced lipid peroxidations of rabbit low-density lipoprotein (LDL) at 5 uM dosage.; format: functional, organism-based; outline: as §1
Rattus norvegicus [3] = species on record: Rattus norvegicus; experiment: Compound was tested in vitro for [Ca2+] antagonistic activity in K+-depolarized isolated rat aorta; format: functional
Outline: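 Thoracic aorta rings (2–3 mm) from male Sprague–Dawley rats (350–550 g), isometric tension in Krebs–Henseleit pH 7.4, 37 °C, 95% O2/5% CO2, 2 g resting tension. After a priming 30 mM K+ contraction and washout, second 30 mM K+ contraction; compound added cumulatively in half-log steps. IC50 = concentration relaxing contraction to 50%; mean ± SE, 2–8 experiments.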

Canis familiaris = experiment: Effect on coronary blood flow (CBF) by intravenous administration of compound in anesthetized dogs.; format: functional, Canis lupus familiaris; set-up: concentration or dose not given beside the values
Outline: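 Male beagles (9–14 kg) under pentobarbital (35 mg/kg iv, then 3–5 mg/kg/h infusion), artificially ventilated, left thoracotomy. Compound given iv via cephalic vein at […]. Coronary blood flow change expressed as maximal percent change from pre-dose value; mean ± SE from 5–6 dogs or a single experiment.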

Rattus norvegicus [4] = species on record: Rattus norvegicus; experiment: Compound was tested for [Ca2+] overload inhibitory activity in the veratridine-induced [Ca2+] overload model of rat cardiac myocytes.; format: functional, organism-based
Outline: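 Ventricular myocytes isolated from male Sprague–Dawley rats (300–500 g) by enzyme perfusion; rod-shaped cells exposed to compound 30 min, then 50 μg/mL veratridine added. Survival judged by cell shape 5 min later. Value is molar concentration inhibiting cell death by >80%; 2–8 experiments, >50 rod-shaped myocytes each.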

Oryctolagus cuniculus [5] = species on record: Oryctolagus cuniculus; experiment: In vitro inhibitory activity on soybean lipoxygenase-induced lipid peroxidations of rabbit low-density lipoprotein (LDL) at 5 uM dosage.; format: functional, organism-based; outline: as §1
Oryctolagus cuniculus [6] = species on record: Oryctolagus cuniculus; experiment: In vitro inhibitory activity on soybean lipoxygenase-induced lipid peroxidations of rabbit low-density lipoprotein (LDL) at 0.5 uM dosage; format: functional; outline: as §1

Structure (SMILES) | IC50 (Rattus norvegicus [3]; Rattus norvegicus, Aorta) | IC50 (Rattus norvegicus [4]; Rattus norvegicus) | other results
CN(CCCN1C(=O)CSC1c1cc(C(C)(C)C)c(O)c(C(C)(C)C)c1)CCOc1ccc2c(c1)OCO2 (single isomer, unassigned; (+)) [listing 1 of 2 here] |  |  | LDL oxidation (Oryctolagus cuniculus [1]): 13.5%; LDL oxidation (Oryctolagus cuniculus [2]): 5.9%
CN(CCCN1C(=O)CSC1c1cc(C(C)(C)C)c(O)c(C(C)(C)C)c1)CCOc1ccc2c(c1)OCO2 (stereo in doubt; 1) [listing 1 of 2 here] |  |  | IC50 (Rattus norvegicus [3]): 62 nM; CBF increasing activity (Canis familiaris): 96%
COc1c(C(C)(C)C)cc(C2SCC(=O)N2CCCN(C)CCOc2ccc3c(c2)OCO3)cc1C(C)(C)C (stereo not drawn) | 36 nM | 1000 nM | LDL oxidation (Oryctolagus cuniculus [1]): 91.6%; LDL oxidation (Oryctolagus cuniculus [2]): 39.7%
CN(CCOc1ccc2c(c1)OCO2)CCN1C(=O)CSC1c1cc(C(C)(C)C)c(O)c(C(C)(C)C)c1 (stereo not drawn) | 360 nM |  | 
CN(CCCCOc1ccc2c(c1)OCO2)CCCN1C(=O)CSC1c1cc(C(C)(C)C)c(O)c(C(C)(C)C)c1 (stereo not drawn) | 200 nM | 320 nM | 
CN(CCCCCN1C(=O)CSC1c1cc(C(C)(C)C)c(O)c(C(C)(C)C)c1)CCOc1ccc2c(c1)OCO2 (stereo not drawn) | 280 nM |  | LDL oxidation (Oryctolagus cuniculus [2]): 5.9%
CC(C)c1cc(C2SCC(=O)N2CCCN(C)CCOc2ccc3c(c2)OCO3)cc(C(C)C)c1O (stereo not drawn) | 140 nM | 320 nM | 
CN(CCCN1C(=O)CSC1c1cc(C(C)(C)C)c(O)c(C(C)(C)C)c1)CCOc1ccc2c(c1)OCO2 (single isomer, unassigned; (-)) [listing 1 of 2 here] |  |  | IC50 (Rattus norvegicus [3]): 33 nM; CBF increasing activity (Canis familiaris): 117%; IC50 (Rattus norvegicus [4]): 320 nM
CC(C)(C)c1cc(C2SCC(=O)N2CCCNCCOc2ccc3c(c2)OCO3)cc(C(C)(C)C)c1O (stereo not drawn) | 160 nM | 1000 nM | 
Cc1c(C)c2c(c(C)c1O)CC[C@@](C)(CCC[C@H](C)CCC[C@H](C)CCCC(C)C)O2 [ALPHA-TOCOPHEROL] | 60200 nM | 13200 nM | 
CN(CCCN1C(=O)C[S+]([O-])C1c1cc(C(C)(C)C)c(O)c(C(C)(C)C)c1)CCOc1ccc2c(c1)OCO2 (stereo not drawn) | 790 nM |  | 
CN(CCCN1C(=O)CSC1c1cc(C(C)(C)C)c(O)c(C(C)(C)C)c1)CCOc1ccc2c(c1)OCO2 (single isomer, unassigned; (+)) [listing 2 of 2 here] |  |  | IC50 (Rattus norvegicus [3]): 340 nM; CBF increasing activity (Canis familiaris): 16%; IC50 (Rattus norvegicus [4]): 320 nM
CN(CCCN1C(=O)CSC1c1cc(Cl)c(O)c(Cl)c1)CCOc1ccc2c(c1)OCO2 (stereo not drawn) | > 10000 nM |  | 
CCN(CCCN1C(=O)CSC1c1cc(C(C)(C)C)c(O)c(C(C)(C)C)c1)CCOc1ccc2c(c1)OCO2 (stereo not drawn) | 63 nM | 320 nM | CBF increasing activity (Canis familiaris): 52%; LDL oxidation (Oryctolagus cuniculus [1]): 16.8%; LDL oxidation (Oryctolagus cuniculus [2]): 6.4%
CCc1cc(C2SCC(=O)N2CCCN(C)CCOc2ccc3c(c2)OCO3)cc(CC)c1O (stereo not drawn) | 320 nM |  | 
CN(CCCCN1C(=O)CSC1c1cc(C(C)(C)C)c(O)c(C(C)(C)C)c1)CCOc1ccc2c(c1)OCO2 (stereo not drawn) | 210 nM | 1000 nM | 
CN(CCCN1C(=O)CSC1c1cc(C(C)(C)C)c(O)c(C(C)(C)C)c1)CCOc1ccc2c(c1)OCO2 (single isomer, unassigned; (-)) [listing 2 of 2 here] |  |  | LDL oxidation (Oryctolagus cuniculus [1]): 16.4%; LDL oxidation (Oryctolagus cuniculus [2]): 3.9%
COc1cc(C2SCC(=O)N2CCCN(C)CCOc2ccc3c(c2)OCO3)cc(OC)c1O (stereo not drawn) | 4100 nM |  | 
CN(CCCN1C(=O)CSC1c1cc(C(C)(C)C)c(O)c(C(C)(C)C)c1)CCOc1ccc2c(c1)OCO2 (stereo in doubt; 1) [listing 2 of 2 here] |  |  | LDL oxidation (Oryctolagus cuniculus [5]): 3%; LDL oxidation (Oryctolagus cuniculus [6]): 12.9%
CN(CCCN1C(=S)CSC1c1cc(C(C)(C)C)c(O)c(C(C)(C)C)c1)CCOc1ccc2c(c1)OCO2 (stereo not drawn) | 160 nM |  | LDL oxidation (Oryctolagus cuniculus [1]): 22.8%; LDL oxidation (Oryctolagus cuniculus [2]): 11.3%
CN(CCCN1C(=O)CSC1c1ccc(O)c(C(C)(C)C)c1)CCOc1ccc2c(c1)OCO2 (stereo not drawn) | 560 nM |  | 

Continued, in another order:

IC50 (Rattus norvegicus [3]; Rattus norvegicus, Aorta) | IC50 (Rattus norvegicus [4]; Rattus norvegicus) | Structure (SMILES) | other results
100 nM | > 10000 nM | COc1ccc([C@@H]2Sc3ccccc3N(CCN(C)C)C(=O)[C@@H]2OC(C)=O)cc1 [DILTIAZEM] | CBF increasing activity (Canis familiaris): 86%; LDL oxidation (Oryctolagus cuniculus [1]): 109%; LDL oxidation (Oryctolagus cuniculus [2]): 111%
320 nM |  | CC(C)(C)c1cc(C2SCC(=O)N2CCCN(CCO)CCOc2ccc3c(c2)OCO3)cc(C(C)(C)C)c1O (stereo not drawn) | 
2600 nM |  | CN(CCCN1C(=O)CSC1c1ccc(O)cc1)CCOc1ccc2c(c1)OCO2 (stereo not drawn) | 
19700 nM | 900 nM | Cc1cc(C(C)(C)C)c(O)c(C(C)(C)C)c1 [BUTYLATED HYDROXYTOLUENE] | 
630 nM |  | Cc1cc(C2SCC(=O)N2CCCN(C)CCOc2ccc3c(c2)OCO3)c(C)c(C)c1O (stereo not drawn) | 
78 nM | 320 nM | CN(CCCOc1ccc2c(c1)OCO2)CCCN1C(=O)CSC1c1cc(C(C)(C)C)c(O)c(C(C)(C)C)c1 (stereo not drawn) | CBF increasing activity (Canis familiaris): 23%; LDL oxidation (Oryctolagus cuniculus [1]): 16.4%; LDL oxidation (Oryctolagus cuniculus [2]): 3.9%
280 nM |  | Cc1cc(C2SCC(=O)N2CCCN(C)CCOc2ccc3c(c2)OCO3)cc(C(C)(C)C)c1O (stereo not drawn) | 
2300 nM |  | Cc1cc(C2SCC(=O)N2CCCN(C)CCOc2ccc3c(c2)OCO3)cc(C)c1O (stereo not drawn) | 
450 nM | 1000 nM | CC(C)N(CCCN1C(=O)CSC1c1cc(C(C)(C)C)c(O)c(C(C)(C)C)c1)CCOc1ccc2c(c1)OCO2 (stereo not drawn) | 
